Source: ChEMBL document CHEMBL4402603, “Structure-Activity Relationship of SPOP Inhibitors against Kidney Cancer” (J Med Chem, 2020)

Tests used:
[1] = test system: A498; experiment: Antiproliferative activity against human A498 cells assessed as reduction in cell viability at 30 uM incubated for 72 hrs by MTT assay relative to control; format: functional; settings: A498, 72 h
Outline: (§1)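 MTT read-out. Cells seeded at 1,000-2,200/well, grown 12 hr at 37 °C, then compound added for 72 hr. MTT for 4 hr, formazan dissolved in DMSO, absorbance at 490 nm. Untreated-cell OD taken as 100% proliferation; inhibition reported at 30 μM.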

[2] = test system: OS-RC-2; experiment: Antiproliferative activity against human OS-RC2 cells assessed as reduction in cell viability at 30 uM incubated for 72 hrs by MTT assay relative to control; format: functional; settings: OS-RC-2, 72 h; outline: as §1
[3] = target: Speckle-type POZ protein (Homo sapiens) (UniProt O43791); experiment: Binding affinity to recombinant N-terminal GST/His-tagged MATH binding domain SPOP (unknown origin) expressed in Escherichia coli BL21 (DE3) assessed as change in melting temperature at 10 fold compound incubated for 15 mins by nano differential scanning fluorimetry (reference value: -1.7 degreeC)
[4] = target: Speckle-type POZ protein (Homo sapiens) (UniProt O43791); experiment: Binding affinity to recombinant N-terminal GST/His-tagged MATH binding domain SPOP (unknown origin) expressed in Escherichia coli BL21 (DE3) assessed as change in melting temperature at 20 fold compound incubated for 15 mins by nano differential scanning fluorimetry (reference value: -3.8 degreeC)
[5] = test system: A498; experiment: Antiproliferative activity against human A498 cells assessed as reduction in cell viability incubated for 72 hrs by MTT assay; format: functional, cell-based; settings: A498, 72 h
Outline: (§2)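 MTT read-out. Cells seeded at 1,000-2,200/well, grown 12 hr at 37 °C before compound, then exposed 72 hr. MTT for 4 hr, formazan dissolved in DMSO, A490 read. Untreated cells = 100% proliferation. IC50 quantitated; mean ± SD, n = 3.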

[6] = test system: OS-RC-2; experiment: Antiproliferative activity against human OS-RC2 cells assessed as reduction in cell viability incubated for 72 hrs by MTT assay; format: functional, cell-based; settings: OS-RC-2, 72 h; outline: as §2
[7] = target: Speckle-type POZ protein (Homo sapiens) (UniProt O43791); experiment: Binding affinity to recombinant N-terminal GST/His-tagged SPOP (unknown origin) MATH binding domain expressed in Escherichia coli BL21 (DE3) assessed as change in melting temperature at 5 fold compound by SYPRO Orange dye based differential scanning fluorimetry (reference value: -1.7 degreeC)

Speckle-type POZ protein (Homo sapiens), sequence (O43791 whole entry, the tested form may be a part): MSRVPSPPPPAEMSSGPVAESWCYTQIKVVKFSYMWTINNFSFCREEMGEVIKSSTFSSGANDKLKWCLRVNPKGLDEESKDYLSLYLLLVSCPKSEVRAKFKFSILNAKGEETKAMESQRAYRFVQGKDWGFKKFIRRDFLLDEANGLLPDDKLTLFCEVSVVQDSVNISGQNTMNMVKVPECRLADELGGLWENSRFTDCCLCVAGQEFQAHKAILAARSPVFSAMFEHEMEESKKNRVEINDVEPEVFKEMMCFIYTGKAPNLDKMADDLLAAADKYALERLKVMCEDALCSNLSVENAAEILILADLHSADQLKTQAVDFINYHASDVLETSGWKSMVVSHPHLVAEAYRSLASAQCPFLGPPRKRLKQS

Structure (SMILES) | inhibition at 30 µM [1] [%] | inhibition at 30 µM [2] [%] | ΔTm [3] [°C] | ΔTm [4] [°C] | IC50 [5] [µM] | IC50 [6] [µM] | ΔTm [7] [°C]
Cc1cccn2c(=O)c3cc(C(=O)NCC4CCCO4)c(=N)n(CCc4cccs4)c3nc12 (stereo not given) | 86 | 83 |  |  |  |  | 
Cc1cccn2c(=O)c3cc(C(=O)NCCCN4CCOCC4)c(=N)n(CCN4CCOCC4)c3nc12 | 35 | 40 |  |  |  |  | 
Cc1cccn2c(=O)c3cc(C(=O)O)c(=N)n(-c4ccccc4)c3nc12 | 24 | 16 |  |  |  |  | 
N=c1c(C(=O)NCCCN2CCOCC2)cc2c(=O)n3ccccc3nc2n1CCc1cccs1 | 62 | 56 |  |  |  |  | 
O=C(O)c1cc2cnccc2n(CCc2ccccc2)c1=O | 21 | 15 |  |  |  |  | 
Cc1cccn2c(=O)c3cc(C(=O)NCCCN4CCOCC4)c(=N)n(-c4ccc(Cl)cc4)c3nc12 | 17 | 38 |  |  |  |  | 
Cc1cccn2c(=O)c3cc(C(=O)NCCN4CCOCC4)c(=N)n(CCc4cccs4)c3nc12 | 86 | 82 | 3.1 | 3.3 |  |  | 
Cc1cccn2c(=O)c3cc(C(=O)NCCCN4CCOCC4)c(=N)n(C(C)C)c3nc12 | 11 | 15 |  |  |  |  | 
Cc1cccn2c(=O)c3cc(C(=O)NCCCN4CCOCC4)c(=N)n(Cc4ccccc4)c3nc12 | 58 | 46 |  |  |  |  | 
Cc1cccn2c(=O)c3cc(C(=O)O)c(=N)n(-c4ccc(F)cc4)c3nc12 | 18 | 33 |  |  |  |  | 
CCOC(=O)c1cc2cnccc2n(CCc2ccccc2)c1=O | 14 | 15 |  |  |  |  | 
Cc1cccn2c(=O)c3cc(C(=O)NCCCc4ccccc4)c(=N)n(CCc4cccs4)c3nc12 | 62 | 58 | 2.8 | 2.6 |  |  | 
C#CCn1c(=N)c(C(=O)NCCCN2CCOCC2)cc2c(=O)n3cccc(C)c3nc21 | 37 | 37 |  |  |  |  | 
CCOC(=O)c1cc2c(=O)n3cccc(C)c3nc2n(Cc2ccco2)c1=N | 59 | 56 |  |  |  |  | 
Cc1ccc(CCn2c(=N)c(C(=O)NCCCN3CCOCC3)cc3c(=O)n4cccc(C)c4nc32)cc1 | 91 | 94 | 1.8 | 2.1 | 2.1 | 5.7 | 2
Cc1cccn2c(=O)c3cc(C(=O)O)c(=N)n(Cc4ccccc4)c3nc12 | 20 | 32 |  |  |  |  | 
CCN(CC)CCn1c(=N)c(C(=O)NCCCN2CCOCC2)cc2c(=O)n3cccc(C)c3nc21 | 86 | 89 |  |  | 3.5 | 3.9 | 
CCCn1c(=N)c(C(=O)OCC)cc2c(=O)n3cccc(C)c3nc21 | 38 | 35 |  |  |  |  | 
Cc1cccn2c(=O)c3cc(C(=O)NCCCN4CCOCC4)c(=N)n(CCc4ccccc4F)c3nc12 | 61 | 74 |  |  |  |  | 

Structure (SMILES) | inhibition at 30 µM [1] [%] | inhibition at 30 µM [2] [%] | ΔTm [3] [°C] | ΔTm [4] [°C] | IC50 [5] [µM] | IC50 [6] [µM] | ΔTm [7] [°C]
Cc1cccn2c(=O)c3cc(C(=O)O)c(=N)n(C(C)C)c3nc12 | 18 | 22 |  |  |  |  | 
CCOC(=O)c1cc2c(=O)n3cccc(C)c3nc2n(CCc2ccc(Cl)cc2)c1=N | 42 | 48 | 0.8 | 1.6 |  |  | 
Cc1ccc(CCn2c(=N)c(C(=O)O)cc3c(=O)n4cccc(C)c4nc32)cc1 | 51 | 31 |  |  |  |  | 
CCOC(=O)c1cc2c(=O)n3cccc(C)c3nc2n(CCc2ccccc2)c1=N | 24 | 20 |  |  |  |  | 
Cc1cccn2c(=O)c3cc(C(=O)NCCCN4CCOCC4)c(=N)n(CCCc4ccccc4)c3nc12 | 90 | 91 |  |  | 2.6 | 5.1 | 
Cc1ccn2c(=O)c3cc(C(=O)NCCCN4CCOCC4)c(=N)n(CCc4cccs4)c3nc2c1 | 75 | 77 |  |  |  |  | 
Cc1cccn2c(=O)c3cc(C(=O)NCCc4ccc(F)cc4)c(=N)n(CCc4cccs4)c3nc12 | 12 | 21 |  |  |  |  | 
Cc1cccn2c(=O)c3cc(C(=O)NCCc4ccccc4)c(=N)n(CCc4cccs4)c3nc12 | 85 | 52 | 3.5 | 3.7 | 5 | 24.2 | 
CCN(CC)CCNC(=O)c1cc2cccnc2n(CCc2ccccc2)c1=O | 13 | 30 |  |  |  |  | 
Cc1cccn2c(=O)c3cc(C(=O)O)c(=N)n(CCc4cccs4)c3nc12 | 25 | 37 |  |  |  |  | 
Cc1cccn2c(=O)c3cc(C(=O)NCCCN4CCOCC4)c(=N)n(CCOc4ccccc4)c3nc12 | 50 | 36 |  |  |  |  | 
Cc1cccn2c(=O)c3cc(C(=O)NCCCN4CCOCC4)c(=N)n(CCc4ccc(Cl)cc4)c3nc12 | 90 | 97 | 2.4 | 3.5 | 2.3 | 4 | 
COc1ccc(CCn2c(=N)c(C(=O)NCCCN3CCOCC3)cc3c(=O)n4cccc(C)c4nc32)cc1 | 90 | 88 | 2.5 | 3.6 | 2.8 | 6.5 | 2.7
Cc1cccn2c(=O)c3cc(C(=O)NCCCN4CCOCC4)c(=N)n(CCc4c[nH]c5ccccc45)c3nc12 | 55 | 51 |  |  |  |  | 
CCN(CC)CCNC(=O)c1cc2cnccc2n(CCc2ccccc2)c1=O | 38 | 11 |  |  |  |  | 
Cc1cccn2c(=O)c3cc(C(=O)NCCCN4CCOCC4)c(=N)n(CCCN4CCOCC4)c3nc12 | 27 | 35 |  |  |  |  | 
Cc1cccn2c(=O)c3cc(C(=O)NCCCN4CCOCC4)c(=N)n(C4CCCCC4)c3nc12 | 37 | 22 |  |  |  |  | 
Cc1cccn2c(=O)c3cc(C(=O)O)c(=N)n(CCc4ccc(Cl)cc4)c3nc12 | 57 | 30 |  |  |  |  | 
CCOC(=O)c1cc2c(=O)n3cccc(C)c3nc2n(C(C)C)c1=N | 27 | 23 |  |  |  |  | 

Structure (SMILES) | inhibition at 30 µM [1] [%] | inhibition at 30 µM [2] [%] | ΔTm [3] [°C] | ΔTm [4] [°C] | IC50 [5] [µM] | IC50 [6] [µM] | ΔTm [7] [°C]
O=C(O)c1cc2cccnc2n(CCc2ccccc2)c1=O | 33 | 24 |  |  |  |  | 
CCOC(=O)c1cc2cccnc2n(CCc2ccccc2)c1=O | 15 | 19 |  |  |  |  | 
CCOC(=O)c1cc2c(=O)n3cccc(C)c3nc2n(-c2ccccc2)c1=N | 51 | 10 |  |  |  |  | 
Cc1cccn2c(=O)c3cc(C(=O)NCCCN4CCOCC4)c(=N)n(-c4ccccc4)c3nc12 | 12 | 23 |  |  |  |  | 
O=C(NCCc1ccc(F)cc1)c1cc2cnccc2n(CCc2ccccc2)c1=O | 25 | 16 |  |  |  |  | 
CCCn1c(=N)c(C(=O)NCCCN2CCOCC2)cc2c(=O)n3cccc(C)c3nc21 | 57 | 66 |  |  | 6.4 | 5.2 | 
Cc1cccn2c(=O)c3cc(C(=O)O)c(=N)n(CCc4ccccc4)c3nc12 | 13 | 28 | 2.3 | 3.7 |  |  | 
Cc1cccn2c(=O)c3cc(C(=O)NCCO)c(=N)n(CCc4cccs4)c3nc12 | 83 | 81 |  |  |  |  | 
O=C(NCCc1ccc(F)cc1)c1cc2cccnc2n(CCc2ccccc2)c1=O | 8 | 14 |  |  |  |  | 
Cc1cccn2c(=O)c3cc(C(=O)O)c(=N)n(Cc4ccco4)c3nc12 | 24 | 16 |  |  |  |  | 
Cc1cccn2c(=O)c3cc(C(=O)NCCCN4CCOCC4)c(=N)n(C)c3nc12 | 59 | 62 |  |  |  |  | 
Cc1cccn2c(=O)c3cc(C(=O)NCCCN4CCOCC4)c(=N)n(Cc4ccncc4)c3nc12 | 48 | 35 |  |  |  |  | 
CCOC(=O)c1cc2c(=O)n3cccc(C)c3nc2n(-c2ccc(F)cc2)c1=N | 33 | 16 | 1.7 | 1.9 |  |  | 
CCOC(=O)c1cc2c(=O)n3cccc(C)c3nc2n(CCc2ccc(C)cc2)c1=N | 51 | 49 | 0.8 | 1.5 |  |  | 
CCCn1c(=N)c(C(=O)O)cc2c(=O)n3cccc(C)c3nc21 | 21 | 29 |  |  |  |  | 
CCOC(=O)c1cc2c(=O)n3cccc(C)c3nc2n(CCc2cccs2)c1=N | 38 | 49 | 4.9 | 5.3 |  |  | 
Cc1cccn2c(=O)c3cc(C(=O)NCc4ccccc4)c(=N)n(CCc4cccs4)c3nc12 | 60 | 50 |  |  |  |  | 
CCOC(=O)c1cc2c(=O)n3cccc(C)c3nc2n(Cc2ccccc2)c1=N | 24 | 26 |  |  |  |  | 
